High-throughput results as filed in PubChem.
DSG3 Ab inh – human desmoglein-3 autoantibody binding inhibition | P32926 | DSG3-coupled beads, scFv-anti-DSG3-GFP binding, flow cytometry; hits give low values | binding (percent of control), % at 10 µM | actives 0.48% (n = 310,000) | AID 588358;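 active means binding more than 3 SD below its plate's average and above zero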;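 further: hits lower antibody fragment binding to DSG3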
Target sequence (P32926 whole entry, looked up, the tested form may be a part): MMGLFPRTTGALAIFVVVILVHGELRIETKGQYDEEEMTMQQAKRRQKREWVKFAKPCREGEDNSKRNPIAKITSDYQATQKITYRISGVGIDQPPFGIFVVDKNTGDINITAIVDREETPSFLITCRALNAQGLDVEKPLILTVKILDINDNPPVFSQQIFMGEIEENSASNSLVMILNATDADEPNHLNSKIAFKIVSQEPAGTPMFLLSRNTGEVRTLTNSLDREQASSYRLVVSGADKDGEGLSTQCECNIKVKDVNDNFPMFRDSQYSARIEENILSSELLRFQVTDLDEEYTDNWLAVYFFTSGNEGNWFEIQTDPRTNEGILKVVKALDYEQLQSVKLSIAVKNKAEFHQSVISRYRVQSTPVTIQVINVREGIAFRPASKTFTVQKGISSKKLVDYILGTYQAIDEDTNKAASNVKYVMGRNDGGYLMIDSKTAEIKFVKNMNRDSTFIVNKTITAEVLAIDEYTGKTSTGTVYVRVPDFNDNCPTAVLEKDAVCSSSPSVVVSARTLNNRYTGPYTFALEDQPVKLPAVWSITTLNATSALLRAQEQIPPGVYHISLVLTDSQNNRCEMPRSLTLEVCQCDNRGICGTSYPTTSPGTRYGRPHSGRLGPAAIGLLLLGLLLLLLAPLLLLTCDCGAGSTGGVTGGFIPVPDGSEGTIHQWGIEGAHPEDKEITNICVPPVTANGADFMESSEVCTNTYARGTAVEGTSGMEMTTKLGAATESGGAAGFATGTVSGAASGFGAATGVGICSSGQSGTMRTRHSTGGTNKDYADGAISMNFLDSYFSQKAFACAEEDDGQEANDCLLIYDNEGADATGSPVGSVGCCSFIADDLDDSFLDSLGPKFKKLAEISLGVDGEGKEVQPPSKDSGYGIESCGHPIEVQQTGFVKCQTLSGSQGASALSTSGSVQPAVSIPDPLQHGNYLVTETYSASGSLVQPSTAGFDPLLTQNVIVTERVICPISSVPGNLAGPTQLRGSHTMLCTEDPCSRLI
pCIP destab – lowers stability of the mouse p/CIP coactivator protein; Q05BA5; F442A p/CIP-EGFP cells, EGFP fluorescence, 16 h; decrease of EGFP signal, % at 10 µM; actives 0.01% (n = 290,000);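 active means EGFP signal decrease of at least 30% at 10 µM or well 3 SD below plate mean, unless failing retest; inactive means the rest, including hits failing retest or dose response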
RanGTP-Impb inh – inhibitors of RanGTP-importin-beta interaction, primary screen, biochemical, FRET, CFP-Ran, YFP-importin-beta, homogeneous | inhibition, % (concentration not given with the values) | cell-free CFP-Ran/YFP-importin-beta FRET ratio | actives 1.1% (n = 300,000);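 active means more than half of the replicate wells show a fall in the fluorescence ratio signal beyond about 16%, limit read from the data, passing the limit was not always enough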;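 further: 0% = DMSO wells and 100% = Ran loaded with GDP instead of GTP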
Hck Nef HTS – inhibitors of human Hck kinase activated by Nef; P08631; AID 463187; actives 0.68% (n = 220,000); inhibition, % at 20 µM; Recombinant Hck-YEEI plus Nef, Z-Lyte FRET kinase assay;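 active means Hck-Nef kinase inhibition above about 50%, limit read from the data; inactive means inhibition below that limit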;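 further: 0% = DMSO with Hck plus Nef and 100% = Hck alone without Nef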
Runt-SMMHC FRET – Runt domain-CBFb-SMMHC interaction inhibition. Q01196+Q13951. Cerulean-Runt/Venus-CBFb-SMMHC FRET ratio 530/480, 1 h. inhibition, % at 20 µM. actives 0.74% (n = 220,000). AID 1434;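 active means mean inhibition across duplicate retests at 20 µM reaching about 50%, limit read from the data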;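 further: 0% = DMSO wells and 100% = wells with excess untagged CBFb-SMMHC; inhibitors lower the FRET ratio by blocking Runt binding to CBFb-SMMHC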
Runt-CBFb FRET – inhibitors of human RUNX1 Runt domain binding to CBFb. Cerulean-Runt/Venus-CBFb FRET ratio 530/480, 1 h. inhibition, % at 20 µM. actives 0.46% (n = 220,000);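 active means inhibition over about 50% at 20 µM in the single-dose screen, limit read from the data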;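 further: 0% = DMSO wells and 100% = excess unlabeled CBFb competitor control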
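Buffer or medium: Tris pH 7.5 buffer with BSA. Assay system: Cerulean-labeled Runt domain protein. Amount: each fluorescent fusion protein 100 nM. Read-out basis: loss of energy transfer signal. Incubation: 1 h compound exposure, room temperature. Probe or stimulus: Venus-CBFb binding partner, 100 nM. Detection: FRET, excitation 422 nm, emission at 530 and 480 nm.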
An asterisk follows results filed as active; u = inconclusive; x = no result shown. Compounds with a hit are over-represented: about 2.1% of the library has one in this group of screens.

SMILES	DSG3 Ab inh	pCIP destab	RanGTP-Impb inh	Hck Nef HTS	Runt-SMMHC FRET	Runt-CBFb FRET
CNc1nc2c(C)cccn2c(=O)c1C=NCc1ccccc1	105	-2	2	3	5	0
COCCNC(=O)c1c(N)n(CCCn2ccnc2)c2nc3ccccc3nc12	x	4	113*	32	41	40
Cc1ccc2nc3c(cc(C(=O)NC4CCCC4)c(=N)n3CCCn3ccnc3)c(=O)n2c1	x	-1	156*	110*	x	x
O=[N+]([O-])c1ccc(OC(F)F)c(/C=N/n2cnnc2)c1	93	-12	-1	-2	-5	0
Cc1ccc(Nc2nc(-c3c(C)nc4ccccn34)cs2)cc1	104	-18	u	1	-3	4
O=C(O)C1Nc2c(O)cc(Cl)c([N+](=O)[O-])c2C2C=CCC12 (configuration not stated)	66*	-2	-9	70*	40	19
CCN1/C(=C/C=C/c2sc3ccccc3[n+]2CC)Sc2ccccc21	-10*	x	26*	x	x	x
O=C(c1ccco1)N1CCN(Cc2ccccc2Br)CC1	72*	-6	7	x	x	x
O=C(NCCCN1CCOCC1)c1cc2nc(-c3ccco3)cc(C(F)(F)F)n2n1	33*	-11	8	x	x	x
CC(=O)N1CCOc2ccc(S(=O)(=O)NC[C@H]3O[C@@H](n4ccc(=O)[nH]c4=O)[C@H](O)[C@@H]3O)cc21	96	x	x	x	x	x
O=C(Oc1cccnc1)c1ccc([N+](=O)[O-])cc1	86	-1	4	2	5	0
CN(C)Cc1c(O)ccc2c(-c3ccccc3)cc(=O)oc12	99	-11	4	6	-49	-17
Cc1ccc2oc(=O)c3cc(C(=O)NCCN4CCN(C)CC4)sc3c2c1	102	4	27*	4	0	2
Cc1[nH]n(-c2ncc(-c3ccccc3)s2)c(=O)c1C(c1ccc(Cl)cc1)C(C#N)C#N (configuration not stated)	99	0	u	4	0	1
Cc1ccc(Cn2c(=N)c(C(=O)NC3CCCCC3)cc3c(=O)n4ccccc4nc32)cc1	99	-3	161*	x	x	x
CCN(CC)Cc1c(O)ccc2c(=O)c(-c3ccccc3Cl)coc12	106	0	2	x	x	x
O=C(CCCOc1ccccc1)Nc1cccc(S(=O)(=O)N2CCCCCC2)c1	107	x	x	x	x	x
CCC(C)NC(=O)Cn1c(COc2ccc(Cl)cc2Cl)nc2ccccc21 (configuration not stated)	-1.1*	4	-5	5	0	-1
CC(C)(C)OC(=O)N1CCCN(C(=O)Nc2cccc(Cl)c2)CC1	110	2	1	4	-5	-2
COc1ccc(OC)c(/C=N/NC(=O)C(=O)N/N=C/c2cc(OC)ccc2OC)c1	54*	x	9	x	x	x
COCCOC(=O)c1c(NC(=O)CN2CCc3ccccc32)sc(C(N)=O)c1C	105	-1	1	8	2	-1
Cc1ccc(S(=O)(=O)N[C@H](C(=O)Oc2ccc3c(C(F)(F)F)cc(=O)oc3c2)c2ccccc2)cc1	100	-3	33*	-1	78*	11
CCOc1ccc(CN2CCN(Cc3cccn3-c3cccnc3)CC2CCO)cc1 (configuration not stated)	113	-13	-6	20	3	0
CN(c1ccccc1C(=O)NC1CC2CCC1C2)S(=O)(=O)c1ccccc1 (configuration not stated)	38*	-3	8	2	-4	-2
Cc1cccc(C(=O)Nc2ccnc(-c3ccncc3)n2)c1	95	-7	-5	22	-2	1
CCOc1ccc(C2C(C(=O)C3CC3)N3C=C(C#N)C=CC3C2(C#N)C#N)cc1 (configuration not stated)	x	-7	30*	4	1	2
COc1ccc(C(=O)NC(C)c2ccncc2)cc1S(=O)(=O)N(C)Cc1ccccc1 (configuration not stated)	111	x	x	x	x	x
CN(Cc1cn(-c2ccccc2)nc1-c1cc2ccccc2o1)C(=O)CCC(=O)O	104	2	3	21	0	-4
COC(=O)C1=CN(Cc2ccc(F)cc2)C=C(C(=O)OC)C1c1ccc(O)c(OC)c1	102	-2	10	x	x	x
O=C(O)CC1S/C(=N/N=C/c2ccc(-c3ccc(Cl)cc3[N+](=O)[O-])o2)NC1=O (configuration not stated)	98	-10	1	1	14	27
